CASP6 VEID inh = human caspase-6 inhibitors, primary screen, biochemical, VEID-R110 fluorescence, single point, set 2; purified caspase-6, Z-VEID-R110 cleavage fluorescence; inhibition, % at 12.5 µM; 0.53% of 350,000 active;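 active = mean inhibition across replicates at least about 35%, with every replicate also reaching that limit, limit read from the data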;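 note: 0% = median of neutral control wells and 100% = no fluorescence left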
Target sequence (P55212 24-179 limits assumed): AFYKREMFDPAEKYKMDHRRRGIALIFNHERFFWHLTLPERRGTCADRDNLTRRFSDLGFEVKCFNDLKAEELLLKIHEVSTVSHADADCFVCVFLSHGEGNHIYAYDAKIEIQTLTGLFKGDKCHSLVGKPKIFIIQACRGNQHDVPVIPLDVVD
Target sequence (P55212 194-293 limits assumed): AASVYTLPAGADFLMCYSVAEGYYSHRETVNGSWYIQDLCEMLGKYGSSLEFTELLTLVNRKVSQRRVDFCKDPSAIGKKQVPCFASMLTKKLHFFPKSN
SIRT5 inh = SIRT5 desuccinylase inhibitors, primary screen, biochemical, fluorescence imaging, single point, set 5 | 1.1% of 330,000 active | Purified SirT5, succinyl-peptide AMC, trypsin-coupled fluorescence | NAD-dependent protein deacylase sirtuin-5, mitochondrial (Homo sapiens), Q9NXA8 | inhibition, % at 15 µM; in the data active = inhibition above about 15%
UCH37 DUB inh = inhibitors of human UCH37 deubiquitinase, primary screen, biochemical, Ub-AMC cleavage, fluorescence | 0.33% of 330,000 active | Ubiquitin carboxyl-terminal hydrolase isozyme L5 (Homo sapiens), Q9Y5K5 | purified proteasome/UCH37 | inhibition, % (test concentration not listed);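 active = mean inhibition over replicate wells above about 20%, limit read from the data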;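 note: 0% = compound-free wells with enzyme and 100% = wells lacking proteasome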
Target sequence (Q9Y5K5 whole entry, looked up): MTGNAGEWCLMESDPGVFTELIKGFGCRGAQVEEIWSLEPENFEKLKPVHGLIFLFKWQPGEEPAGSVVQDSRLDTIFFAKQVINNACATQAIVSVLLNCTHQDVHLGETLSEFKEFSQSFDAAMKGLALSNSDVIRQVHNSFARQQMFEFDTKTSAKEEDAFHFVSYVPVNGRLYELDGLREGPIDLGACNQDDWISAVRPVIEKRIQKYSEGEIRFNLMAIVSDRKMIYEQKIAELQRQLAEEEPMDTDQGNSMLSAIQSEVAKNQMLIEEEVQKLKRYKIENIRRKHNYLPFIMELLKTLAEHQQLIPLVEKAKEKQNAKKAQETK
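assay system = human UCH37 enzyme supplied as purified proteasome complex | amount = proteasome at 0.15 nM in the dispensed enzyme solution | schedule = 30 min compound-proteasome preincubation then 25 min substrate reaction, room temperature | measured by = fluorescence, ex 355 nm, em 460 nm | benchmarks = no-proteasome wells (full inhibition) and compound-free wells (no inhibition)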
FGF22 binding-1 = binders of human FGF22 protein, primary screen, FGF22 synaptogenesis inhibitor project, biophysical, thermal shift, single point; Fibroblast growth factor 22 (Homo sapiens), Q9HCT0; recombinant FGF22 thermal shift, SYPRO orange fluorescence; percent of sucrose octasulfate shift, DMSO zero; activity (Tm shift, normalised), % at 9.99 µM; 1.5% of 340,000 active; AID 651658, 2012;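 active = mean Tm shift, scaled 0 neutral to 100 positive control, at about 1.3% or above, every replicate too, limit read from the data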
NSD2 inh = NSD2 histone methyltransferase inhibitors, primary screen, biochemical, AlphaScreen, single concentration, set 2; Histone-lysine N-methyltransferase NSD2 (Homo sapiens), O96028; NSD2 peptide methylation, 120 min; inhibition, % at 12.5 µM; 0.54% of 310,000 active; AID 743445, 2014; in the data active = inhibition above about 50%
FGF22 binding-2 = binders of human FGF22 protein, dose response, FGF22 synaptogenesis inhibitor project, biophysical, thermal shift, cherry-pick retest; AID 720646, 2013; shares compounds with FGF22 binding-1; thermal shift activity, °C (ΔTm) at 38 µM; 2% of 1,000 active; recombinant FGF22 thermal shift, SYPRO orange fluorescence;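 active = fitted rise in melting shift crosses a set limit at or below the top valid dose tested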
TSA no protein = compound-only thermal shift signal without protein, dose response, artefact control for FGF22 binder project, biochemical, cherry-picked samples, RT-PCR instrument | shares compounds with FGF22 binding-1 | AC50, µM (doses to about 38 µM) | compound-only SYPRO orange thermal shift counter-screen, no protein | 2% of 1,000 active;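 active = rising signal whose fitted curve reaches the 0.54 level within the top valid dose, showing a melting point, actives reach about 13 µM in these data; inactive = the rest, including activity in the opposite direction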; note: value is where the raw curve crosses a fixed level and not half-maximal
An asterisk follows results filed as active; [ ] = another dose, or the depositor's remark. Most compounds without a hit are left out; they make up all but 2.6% or so of the library.

How did COc1cccc(NC(=O)N[C@H]2C=C[C@@H](CC(=O)N3CCN(C)CC3)O[C@H]2CO)c1 do in these assays?
CASP6 VEID inh: -0.5; SIRT5 inh: -3.2; FGF22 binding-1: 2.3*; FGF22 binding-2: 0.125[42 µM]; TSA no protein: inactive

What do the screens show for `CNC(=S)N(Cc1ccc(OC)cc1)C1CC(=O)N(c2ccc(C(=O)OC)cc2)C1=O` (stereo not given)?
CASP6 VEID inh: 0.7; SIRT5 inh: 1.0; UCH37 DUB inh: 4.4; FGF22 binding-1: 2.2*; NSD2 inh: -1.2; FGF22 binding-2: -0.043; TSA no protein: inactive

What do the screens show for `CN(C)C(=O)CSc1nc(SCC(=O)N(C)C)n(-c2ccccc2)n1`?
UCH37 DUB inh: 4.5; NSD2 inh: 4.3

Results for CC1(C(=O)NS(=O)(=O)c2cccc(Cl)c2)CCN1C(=O)Cc1ccc(-c2ccccc2)cc1 (stereo not given) ?
CASP6 VEID inh: 5.0; FGF22 binding-1: 1.9*; NSD2 inh: -1.9; FGF22 binding-2: 0.083; TSA no protein: inactive

What do the screens show for `Cc1ccccc1-c1nn[nH]n1`?
UCH37 DUB inh: -1.1; NSD2 inh: -1.6

How did O=C(c1cccc(F)c1)N1C[C@@H]2[C@H](c3ccccc31)[C@H](CO)N2C(=O)C1CCCCC1 do in these assays?
CASP6 VEID inh: -1.9; SIRT5 inh: 2.6; FGF22 binding-1: 66.3*; FGF22 binding-2: -0.081[42 µM]; TSA no protein: inactive

How did COCCNC(=O)C[C@H]1CC[C@@H](NC(=O)NC2CCCC2)[C@H](CO)O1 do in these assays?
CASP6 VEID inh: 1.6; SIRT5 inh: 1.6; FGF22 binding-1: 0.1

What do the screens show for `C[C@H]1CN([C@@H](C)CO)S(=O)(=O)c2ccc(/C=C/c3ccccc3)cc2O[C@@H]1CN(C)Cc1ccc(C(=O)O)cc1`?
CASP6 VEID inh: 2.3; SIRT5 inh: 25.3*; FGF22 binding-1: 1.6*; FGF22 binding-2: 0.062[42 µM]; TSA no protein: inactive

What do the screens show for `Cc1ccc(COc2ccc(C=NNC(=O)c3nnn(-c4nonc4N)c3COc3ccc(F)cc3)cc2)cc1`?
UCH37 DUB inh: -113.5

How did O=C(O)c1cccc(NS(=O)(=O)c2ccc(Cl)c(C(=O)Nc3cccc([N+](=O)[O-])c3)c2)c1 do in these assays?
CASP6 VEID inh: 6.7; SIRT5 inh: -1.0; UCH37 DUB inh: 1.3; FGF22 binding-1: 1.8*; NSD2 inh: 1.8; FGF22 binding-2: -0.072; TSA no protein: inactive

How did C[C@@H]1CN([C@H](C)CO)S(=O)(=O)c2ccc(-c3ccc(F)cc3)cc2O[C@@H]1CN(C)C(=O)Nc1ccccc1F do in these assays?
CASP6 VEID inh: -4.2; SIRT5 inh: -1.0; FGF22 binding-1: 1.8*; FGF22 binding-2: 0.119; TSA no protein: inactive

What do the screens show for `O=C(Nc1cccc(O)c1)c1cnn2cccnc12`?
CASP6 VEID inh: 8.4; SIRT5 inh: -1.1; UCH37 DUB inh: 8.1; FGF22 binding-1: 0.3; NSD2 inh: -1.5

What do the screens show for `COCc1cn(CC[C@H]2CC[C@H](NC(=O)c3ccc(F)cc3)[C@H](CO)O2)nn1`?
CASP6 VEID inh: 0.3; SIRT5 inh: 1.3; FGF22 binding-1: 0.0

What do the screens show for `CN1C(=O)c2cc(NC(=O)C3CCOCC3)ccc2OC[C@@H]2O[C@H](CC(=O)NCCc3ccncc3)CC[C@H]21`?
CASP6 VEID inh: 1.7; SIRT5 inh: 4.5; FGF22 binding-1: 0.4

What do the screens show for `O=C(Cn1[nH]c(=O)c2ccccc2c1=O)Nc1cccnc1`?
CASP6 VEID inh: -7.0; SIRT5 inh: -3.5; UCH37 DUB inh: 3.1; FGF22 binding-1: 2.2*; NSD2 inh: -1.9; FGF22 binding-2: 0.082; TSA no protein: inactive

What do the screens show for `O=C(C[C@H]1C[C@@H]2c3cc(NC(=O)NC4CCCC4)ccc3O[C@@H]2[C@H](CO)O1)NC1CCCC1`?
CASP6 VEID inh: -1.0; SIRT5 inh: -2.7; FGF22 binding-1: 1.4*; FGF22 binding-2: -0.147; TSA no protein: inactive

How did CC1(C)NC(=O)N(CCCCOc2ccc(Cl)cc2)C1=O do in these assays?
UCH37 DUB inh: 6.1; NSD2 inh: -2.1

How did COc1ccc(NC(=S)NCc2ccco2)cc1 do in these assays?
NSD2 inh: 0.7

Results for Cc1ccc(N(C(=O)c2csnn2)C(C(=O)NC2CCCC2)c2ccccn2)c(C)c1 (stereo not given) ?
CASP6 VEID inh: 1.3; SIRT5 inh: -0.9; UCH37 DUB inh: 2.9; FGF22 binding-1: 1.6*; NSD2 inh: -0.7; FGF22 binding-2: 0.211; TSA no protein: inactive

Results for COCCNC(=O)[C@H]1[C@H](CO)[C@H]2Cn3c(ccc(-c4ccc(F)cc4)c3=O)[C@@H]1N2C(=O)NC(C)C ?
CASP6 VEID inh: 0.0; SIRT5 inh: -38.9; FGF22 binding-1: 14.0*; FGF22 binding-2: 0.262[42 µM]; TSA no protein: inactive

How did C[C@H](CO)N1C[C@H](C)[C@H](CN(C)C(=O)CC2CC2)Oc2ncc(C#CC3(O)CCCC3)cc2C1=O do in these assays?
CASP6 VEID inh: 0.4; SIRT5 inh: -2.4; FGF22 binding-1: 1.4*; FGF22 binding-2: -0.086; TSA no protein: inactive

What do the screens show for `Cc1ccc(NC(=O)COC(=O)Cn2cnc3c2c(=O)n(C)c(=O)n3C)cc1F`?
CASP6 VEID inh: 0.8; SIRT5 inh: -1.3; UCH37 DUB inh: 3.0; FGF22 binding-1: 30.1*; FGF22 binding-2: 0.152; TSA no protein: inactive

How did O=S(=O)(c1ccc(F)cc1)N1CCCCN2[C@H](CO)[C@H](c3ccc(-c4ccccc4F)cc3)[C@H]2C1 do in these assays?
CASP6 VEID inh: 0.4; SIRT5 inh: -1.3; FGF22 binding-1: 0.6

Results for CSc1nc(C)c2cc(C)oc2n1 ?
UCH37 DUB inh: -0.8; NSD2 inh: 1.5

What do the screens show for `COc1ccccc1C(=O)N1C[C@H]2[C@@H](c3ccccc31)[C@H](CO)N2C(=O)C1CCCCC1`?
CASP6 VEID inh: -3.3; SIRT5 inh: -2.4; FGF22 binding-1: 1.7*; FGF22 binding-2: 0.02; TSA no protein: inactive

Screens from PubChem.
